Compound activity deposited in PubChem BioAssay by Johns Hopkins Ion Channel Center.
KCNK9 block: inhibitors of human KCNK9 two-pore domain potassium channel | Q9NPC2 | AID 488922 | B-score at 10 µM | hit rate 1.2% among 310,000 | HEK293 KCNK9, FluxOR thallium flux fluorescence; hits give low values;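 active = ratio B-score over 3 SD below the library mean, with starting fluorescence within 5 SD of its mean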;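 also: negative B-score means less thallium flux so channel inhibition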
Target sequence (Q9NPC2 whole entry, looked up, the tested form may be a part): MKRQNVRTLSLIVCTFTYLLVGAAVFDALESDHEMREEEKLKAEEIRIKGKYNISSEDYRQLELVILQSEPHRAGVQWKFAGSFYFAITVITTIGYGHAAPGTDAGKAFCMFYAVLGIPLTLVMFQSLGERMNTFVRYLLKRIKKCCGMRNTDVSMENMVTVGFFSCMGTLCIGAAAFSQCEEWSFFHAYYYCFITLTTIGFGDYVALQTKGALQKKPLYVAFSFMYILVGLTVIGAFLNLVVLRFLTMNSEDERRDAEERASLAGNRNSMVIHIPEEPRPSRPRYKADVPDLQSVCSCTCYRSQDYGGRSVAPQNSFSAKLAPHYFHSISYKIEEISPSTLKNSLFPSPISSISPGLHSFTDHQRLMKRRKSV
hERG protect: compounds protecting human hERG from proarrhythmic drug block. AID 1511. Q12809. CHO-hERG, FluxOR thallium flux, dofetilide IC70 present. hit rate 0.51% among 310,000. activation (rescue from dofetilide block), less the hit threshold, % at 10 µM;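 active = activation above the mean of controls blocked by dofetilide plus 5 SD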;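 also: thallium influx through hERG after potassium depolarization seen as dye fluorescence rise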
KCNQ1 block: inhibitors of human KCNQ1 potassium channel; P51787; CHO-K1 KCNQ1, FluxOR thallium flux fluorescence; hits give high values; B-score at 10 µM; hit rate 1.3% among 310,000; AID 2642;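 active = compounds whose thallium flux B-score, printed positive for inhibition, exceeds three library SD while starting fluorescence stays within three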;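 also: channel opened by potassium depolarization with thallium stimulus after 20 min compound exposure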
KCNQ1 act: potentiators or activators of human KCNQ1 potassium channel; CHO-K1 KCNQ1, thallium flux FluxOR fluorescence; hits give high values; B-score at 10 µM; hit rate 0.35% among 310,000;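 active = fluorescence ratio B-score, a plate-corrected score, at least three library SD, with initial intensity B-score within 5 SD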
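Assay system: stable KCNQ1 CHO-K1 line; medium: assay buffer, equal DMSO in all wells; timing: 90 min dye loading and 20 min compound exposure, both at room temperature; technique: kinetic FluxOR thallium fluorescence, 10-s 1-Hz baseline, 110-s post-stimulus read; read-out basis: B score of baseline-normalized fluorescence ratio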
Kir21 block: inhibitors of mouse Kir2.1 inward-rectifier potassium channel; P35561; HEK293-Kir2.1, FluxOR thallium flux fluorescence; hits give low values; B-score at 10 µM; hit rate 0.85% among 310,000; AID 1672;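 active = fluorescence ratio B-score at or below minus 3 SD of library scores, with starting-brightness B-score within 2 SD, cut at about -4.2 in these data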;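 also: channel flux triggered by added potassium and thallium sulfate stimulus; B-score of peak minus minimum fluorescence over baseline after thallium stimulus; more negative B-score means stronger Kir2.1 block with less thallium influx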
KCNK3 inh: human KCNK3 channel inhibition, primary screen | CHO-KCNK3 thallium flux, FluxOR fluorescence; hits give low values | B-score at 10 µM | hit rate 0.84% among 340,000;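 active = B-score under library mean minus 4 SD, starting fluorescence ratio at most library mean plus 5 SD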;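 also: more negative B-score means stronger inhibition of thallium flux through KCNK3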
An asterisk follows results filed as active. Sampled rows, rich in hits. Any-hit rate of the full collection: about 3.8%.

Screening O=c1c(-c2ccccc2)nc(-c2ccccc2)cn1O returned KCNK9 block inactive, hERG protect 4.9*, KCNQ1 block inactive, KCNQ1 act inactive, Kir21 block -0.51 and KCNK3 inh inactive.
Nc1nc2ccccc2n1CCOc1ccc(Br)cc1 was read as KCNK9 block inactive, hERG protect -18.0, KCNQ1 block inactive, KCNQ1 act inactive, Kir21 block -10.9* and KCNK3 inh inactive.
`C=CCNC(=S)Nc1sc2c(c1C(=O)OCC)CC(C)(CC)OC2` (stereo not drawn) gave KCNK9 block inactive, hERG protect 9.4*, KCNQ1 block inactive, KCNQ1 act 22*, Kir21 block 0.56 and KCNK3 inh inactive.
For C=C(C)CN=CC1(C)CCC(C)=CO1 (stereo not drawn) the results were KCNK3 inh inactive.
Screening COCCn1c(=NC(=O)C2COc3ccccc3O2)sc2cc(S(N)(=O)=O)ccc21 (stereo not drawn) returned KCNK9 block inactive, hERG protect -9.6, KCNQ1 block inactive, KCNQ1 act inactive, Kir21 block 1.59 and KCNK3 inh inactive.
`CCN(CC)c1ccc(NC(=O)COC(=O)/C=C/c2nc3ccccc3s2)cc1` gave KCNK9 block inactive, hERG protect -10.9, KCNQ1 block inactive, KCNQ1 act inactive, Kir21 block 1.58 and KCNK3 inh inactive.
`N#Cc1c(-n2cccc2/C=N/O)sc2c1CCCC2` gave KCNK9 block inactive, hERG protect -12.7, KCNQ1 block inactive, KCNQ1 act inactive, Kir21 block -9.84* and KCNK3 inh inactive.
Screening CN(C)c1ccc(C=C2SC(=S)NC2=O)cc1 returned KCNK3 inh inactive.
Screening O=c1c(O[C@@H]2O[C@H](CO)[C@@H](O)[C@H](O)[C@H]2O)c(-c2ccc(O)c(O)c2)oc2cc(O)cc(O)c12 returned KCNK9 block inactive, hERG protect -7.6, KCNQ1 block inactive, KCNQ1 act inactive and Kir21 block 0.36.
For COc1ccc(OCc2cccc(C(=O)Nc3ccc(CN4CCCCC4)cc3)c2)cc1 the results were KCNK9 block inactive, hERG protect -12.8, KCNQ1 block inactive, KCNQ1 act inactive, Kir21 block -3.13 and KCNK3 inh inactive.
Screening COc1ccc(CNC(=O)c2csc(Cc3ccc(OC)cc3)n2)cc1 returned KCNK9 block inactive, hERG protect 0.7, KCNQ1 block inactive, KCNQ1 act inactive, Kir21 block -11* and KCNK3 inh inactive.
Screening O=C(Nc1ccccc1F)Nc1ccc([N+](=O)[O-])cc1Cl returned KCNK9 block inactive, hERG protect -11.4, KCNQ1 block 8*, KCNQ1 act inactive, Kir21 block -1.29 and KCNK3 inh inactive.
Screening COc1ccc(NC(=S)NCc2ccccc2Cl)c(OC)c1 returned KCNK9 block inactive, hERG protect -2.2, KCNQ1 block inactive, KCNQ1 act inactive, Kir21 block -0.17 and KCNK3 inh inactive.
`CCN(CC)C(=O)c1ccc(COc2ccccc2Cl)o1` gave KCNK9 block inactive, hERG protect -4.1, KCNQ1 block inactive, KCNQ1 act inactive, Kir21 block -1.7 and KCNK3 inh inactive.
`Cc1cccc(NC(=O)C(C)OC(=O)c2ccccc2NS(=O)(=O)c2cc(C)c(C)c([N+](=O)[O-])c2)c1` (stereo not drawn) gave KCNK9 block inactive, hERG protect -13.0, KCNQ1 block 9*, KCNQ1 act inactive, Kir21 block -0.79 and KCNK3 inh inactive.
CCC1CCCCN1C(=O)c1ccc(OC2CCN(C(=O)CCOC)CC2)cc1 (stereo not drawn) was read as KCNK9 block inactive, hERG protect -8.9, KCNQ1 block inactive, KCNQ1 act inactive, Kir21 block 0.35 and KCNK3 inh inactive.
